Measured values as given in ChEMBL document CHEMBL4308833, “A Thieno[2,3- d]pyrimidine Scaffold Is a Novel Negative Allosteric Modulator of the Dopamine D2 Receptor” (J Med Chem, 2018).

Assays:
[1] = target: D(2) dopamine receptor (Homo sapiens) (UniProt P14416); assay: Displacement of [3H]Raclopride from recombinant human D2L receptor expressed in Flp-In CHO cell membranes after 2 to 3 hrs by microbeta counting method
How it was run: (§1)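 hD2LR FlpIn CHO membrane homogenate (15 µg protein) was co-incubated with 0.5 nM [3H]raclopride and test compound at 10^-3 to 10^-7 M (half-log dilutions from DMSO stock, in duplicate). Incubation was 2-3 h at 25 °C in HEPES buffer, pH 7.4. Nonspecific binding was defined with 10 µM haloperidol. Filtration was followed by scintillation counting. KB and cooperativity α were obtained from an allosteric ternary complex model.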

[2] = target: D(2) dopamine receptor (Homo sapiens) (UniProt P14416); assay: Allosteric modulation of recombinant human D2L receptor expressed in Flp-In CHO cell membranes assessed as dissociation of [3H]Raclopride in presence of haloperidol after 2 to 3 hrs by microbeta counting method (reference value: 0.014 +/- 0.001 /min); type: cell-based
How it was run: (§2)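 Membranes from FlpIn CHO cells stably expressing hD2LR were incubated with 0.5 nM [3H]raclopride for 60 min in HEPES/NaCl/MgCl2/EGTA/EDTA buffer, pH 7.4, at 25 °C. Dissociation was then started by adding 10 µM haloperidol, with or without modulator. Bound radioactivity was collected by filtration and scintillation counting. Curves were fitted for koff, and t1/2 = 0.6931/koff.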

[3] = target: D(2) dopamine receptor (Homo sapiens) (UniProt P14416); assay: Allosteric modulation of recombinant human D2L receptor expressed in Flp-In CHO cell membranes assessed as dissociation half life for [3H]Raclopride in presence of haloperidol after 2 to 3 hrs by microbeta counting method (reference value: 49.2 min); type: cell-based; how it was run: as §2
[4] = target: D(2) dopamine receptor (Homo sapiens) (UniProt P14416); assay: Displacement of [3H]Raclopride from recombinant human D2L receptor expressed in Flp-In CHO cell membranes assessed as co-operativity factor after 2 to 3 hrs by microbeta counting method; how it was run: as §1
[5] = target: D(2) dopamine receptor (Homo sapiens) (UniProt P14416); assay: (§3) Negative allosteric modulation of recombinant human D2L receptor expressed in Flp-In CHO cells assessed as inhibition of dopamine-induced reduction in forskolin stimulated cAMP accumulation preincubated for 30 mins followed by forskolin stimulation and measured after 30 mins by BRET assay; type: functional, cell-based
[6] = target: D(2) dopamine receptor (Homo sapiens) (UniProt P14416); assay: as §3, with “accumulation by measuring co-operativity factor” for “accumulation”; type: functional, cell-based
[7] = target: D(2) dopamine receptor (Homo sapiens) (UniProt P14416); assay: as §3, with “accumulation by measuring modulation of dopamine efficacy” for “accumulation”; type: functional, cell-based
[8] = target: D(3) dopamine receptor (Homo sapiens) (UniProt P35462); assay: Displacement of [3H]Raclopride from recombinant D3 receptor (unknown origin) expressed in Flp-In CHO cell membranes after 2 to 3 hrs by microbeta counting method
How it was run: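 In FlpIn CHO membranes expressing hD3R, compound was tested for displacement of [3H]raclopride in equilibrium binding. Competition curves were fitted with an allosteric ternary complex model to give KB and the net cooperativity factor with [3H]raclopride. Data are at least three independent experiments in duplicate.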

Homo sapiens = species on record: Homo sapiens; assay: Selectivity ratio of Kb for recombinant D3 receptor (unknown origin) expressed in Flp-In CHO cell membranes to Kb for recombinant human D2L receptor expressed in Flp-In CHO cell membranes; type: cell-based

D(2) dopamine receptor (Homo sapiens), sequence (P14416 whole entry): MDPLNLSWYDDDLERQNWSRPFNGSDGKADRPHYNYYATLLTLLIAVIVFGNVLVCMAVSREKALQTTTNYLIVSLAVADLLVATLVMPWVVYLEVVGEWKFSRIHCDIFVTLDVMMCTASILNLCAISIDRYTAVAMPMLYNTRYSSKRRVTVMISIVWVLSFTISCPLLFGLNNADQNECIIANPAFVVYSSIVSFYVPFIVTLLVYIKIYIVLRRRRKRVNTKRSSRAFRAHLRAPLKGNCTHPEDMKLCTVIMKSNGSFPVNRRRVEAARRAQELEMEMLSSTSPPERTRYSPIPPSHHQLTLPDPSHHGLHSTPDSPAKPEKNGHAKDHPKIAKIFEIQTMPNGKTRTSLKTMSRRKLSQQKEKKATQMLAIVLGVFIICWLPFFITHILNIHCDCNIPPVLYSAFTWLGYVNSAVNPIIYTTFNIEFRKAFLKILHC
D(3) dopamine receptor (Homo sapiens), sequence (P35462 whole entry): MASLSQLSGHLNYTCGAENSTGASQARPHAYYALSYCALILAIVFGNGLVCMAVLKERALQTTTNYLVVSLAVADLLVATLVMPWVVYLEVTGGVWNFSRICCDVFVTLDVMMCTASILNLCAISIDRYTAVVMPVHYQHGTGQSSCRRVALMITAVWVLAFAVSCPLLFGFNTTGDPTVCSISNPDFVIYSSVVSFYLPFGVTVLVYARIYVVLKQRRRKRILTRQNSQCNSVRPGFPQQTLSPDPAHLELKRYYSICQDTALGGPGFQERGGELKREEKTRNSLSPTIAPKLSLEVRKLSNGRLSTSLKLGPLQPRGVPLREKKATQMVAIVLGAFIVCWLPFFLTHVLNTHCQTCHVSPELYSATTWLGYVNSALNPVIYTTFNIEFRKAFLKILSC

CCN(CC)c1nc(CN2CCOCC2)nc2sc3c(c12)CCCC3
Kb [1]: 6 µM
pKb [1]: 5.22
K [2]: 0.038 min⁻¹
T1/2 [3]: 18.2 min
Activity [4]: 0.23
log(activity) [4]: -0.64
Kb [5]: 0.662 µM
pKb [5]: 6.18
Activity [6]: 0.68
log(activity) [6]: -0.17
Activity [7]: 0.08
log(activity) [7]: -1.1
pKb [8]: 3.85
Selectivity ratio (Homo sapiens): 23
